SMILES strings stand for the structures. The source made the active and inactive calls. The calls are words filed in the database; no cut-off is given here.

Consider seven molecules from ChEMBL document CHEMBL3112507 (Bioorg Med Chem, 2014).

The target of data set [1] is T1, Polyunsaturated fatty acid 5-lipoxygenase (Homo sapiens, UniProt P09917).
T1 sequence (P09917 whole entry): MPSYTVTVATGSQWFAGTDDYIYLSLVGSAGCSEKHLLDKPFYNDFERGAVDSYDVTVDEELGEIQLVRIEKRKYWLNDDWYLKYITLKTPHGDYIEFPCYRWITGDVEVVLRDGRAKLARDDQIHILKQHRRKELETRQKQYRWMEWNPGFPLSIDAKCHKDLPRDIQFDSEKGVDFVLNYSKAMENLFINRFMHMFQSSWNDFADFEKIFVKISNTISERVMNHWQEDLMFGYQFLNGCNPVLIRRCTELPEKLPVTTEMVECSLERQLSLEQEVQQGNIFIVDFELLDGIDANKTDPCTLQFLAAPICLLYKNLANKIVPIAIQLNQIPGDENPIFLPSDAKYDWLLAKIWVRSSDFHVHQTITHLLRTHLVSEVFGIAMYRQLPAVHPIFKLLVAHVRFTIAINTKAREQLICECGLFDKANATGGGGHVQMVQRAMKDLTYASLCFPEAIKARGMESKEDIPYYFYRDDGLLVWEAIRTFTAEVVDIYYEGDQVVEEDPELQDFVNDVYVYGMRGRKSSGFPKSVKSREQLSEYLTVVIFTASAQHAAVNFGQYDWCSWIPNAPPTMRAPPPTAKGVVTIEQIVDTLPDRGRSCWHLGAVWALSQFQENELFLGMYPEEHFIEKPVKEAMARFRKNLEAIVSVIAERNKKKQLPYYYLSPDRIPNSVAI
Nature of the data set: Inhibition of 5-LOX (unknown origin) using arachidonic acid as substrate after 5 mins by EIA. The gist of the method:
(§1)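 Test compounds dissolved in DMSO at 0.01, 0.1, 1, 10 and 100 µM. Each was added to 5-LOX enzyme in assay buffer, and the reaction was started with arachidonic acid substrate. Plates were shaken 5 min, chromogen was added, shaken 5 min more, then read at 490 nm. Blanks were buffer plus AA; positive controls were enzyme plus AA. Run in duplicate, means with deviation <5% used. Percent inhibition was calculated from lipoxygenase activity; IC50 derived from the concentration series.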

A further data set concerns HeLa. The experiment in a line: Cytotoxicity against human HeLa cells assessed as cell viability at […] after 15 to 45 hrs by MTT assay. The class given is cell-based.
The target in data set [2] is Prostaglandin G/H synthase 1 (Homo sapiens) (UniProt P23219). The experiment in a line: Inhibition of COX1 (unknown origin) by EIA.
Data set [3] concerns the target T2, Polyunsaturated fatty acid 5-lipoxygenase (Homo sapiens) (UniProt P09917).
T2 sequence (whole entry): T1 sequence (P09917 whole entry)
The experiment in a line: Inhibition of 5-LOX (unknown origin) using arachidonic acid as substrate at 0.1 uM after 5 mins by EIA. The gist of the method:
as §1

Data set [4] deals with T2, Polyunsaturated fatty acid 5-lipoxygenase (Homo sapiens). Nature of the data set: Inhibition of 5-LOX (unknown origin) using arachidonic acid as substrate at 0.01 uM after 5 mins by EIA. The essentials: as §1
For data set [5], the target named is Phospholipase A2 (Homo sapiens) (UniProt P04054). The experiment in a line: Inhibition of PLA2 (unknown origin) by Ellman's method. In general terms: DTNB colorimetry detects thiols as they appear.
For data set [6], the target named is T2, Polyunsaturated fatty acid 5-lipoxygenase (Homo sapiens). Nature of the data set: Inhibition of 5-LOX (unknown origin) using arachidonic acid as substrate at 10 uM after 5 mins by EIA. The essentials: as §1
In data set [7] the target is T3, Prostaglandin G/H synthase 2 (Homo sapiens) (UniProt P35354).
T3 sequence (whole entry): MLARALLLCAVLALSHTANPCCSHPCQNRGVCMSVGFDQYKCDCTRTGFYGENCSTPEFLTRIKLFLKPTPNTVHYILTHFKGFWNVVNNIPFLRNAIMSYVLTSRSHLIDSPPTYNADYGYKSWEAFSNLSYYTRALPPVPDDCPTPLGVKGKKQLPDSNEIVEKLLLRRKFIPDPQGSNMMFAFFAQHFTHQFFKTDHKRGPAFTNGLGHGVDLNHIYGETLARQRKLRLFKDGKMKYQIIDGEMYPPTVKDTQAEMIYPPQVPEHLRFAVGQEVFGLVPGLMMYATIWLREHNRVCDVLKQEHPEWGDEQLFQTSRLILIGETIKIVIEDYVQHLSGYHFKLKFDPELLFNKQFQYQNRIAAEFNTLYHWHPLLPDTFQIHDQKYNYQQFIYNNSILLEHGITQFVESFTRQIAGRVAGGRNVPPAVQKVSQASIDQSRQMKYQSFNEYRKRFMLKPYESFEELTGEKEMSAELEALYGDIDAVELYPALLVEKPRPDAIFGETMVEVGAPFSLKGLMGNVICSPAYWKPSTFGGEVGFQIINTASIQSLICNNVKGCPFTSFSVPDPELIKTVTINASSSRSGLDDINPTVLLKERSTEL
The experiment in a line: Inhibition of COX2 (unknown origin) by EIA.

Data set [8] deals with T1, Polyunsaturated fatty acid 5-lipoxygenase. Nature of the data set: (§2) Inhibition of 5-LOX (unknown origin) by UV-Vis spectrophotometry. The gist of the method:
(§3)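 UV–visible spectral titration of the compounds with 5-LOX. Association constant Ka was obtained from 1/(Af−Aobs) = 1/(Af−Afc) + 1/(Ka[Af−Afc][L]). Ki was calculated as IC50/(1+[L]/Kd) using IC50 values from the enzyme immunoassay.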

Data set [9] deals with T2, Polyunsaturated fatty acid 5-lipoxygenase (Homo sapiens). The data set is described as §2. The essentials:
as §3

Data set [10] shares this target. The experiment in a line: Inhibition of 5-LOX (unknown origin) using arachidonic acid as substrate at 100 uM after 5 mins by EIA. The gist of the method:
as §1

Data set [11] shares this target. Nature of the data set: Inhibition of 5-LOX (unknown origin) using arachidonic acid as substrate at 1 uM after 5 mins by EIA. The essentials: as §1
Data set [12] can be described thus: Octanol-water partition coefficient, log P of the compound. The class given is physicochemical.
Data set [13] concerns the target T1, Polyunsaturated fatty acid 5-lipoxygenase. The experiment in a line: Inhibition of 5-LOX (unknown origin) using arachidonic acid as substrate after 5 mins by EIA in presence of pig liver esterase. The essentials: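 Same 5-LOX colorimetric immunoassay kit procedure (compounds at 0.01–100 µM in DMSO, AA substrate, chromogen, 490 nm, duplicates). Ester compounds were first treated with pig liver esterase, extracted per a reported procedure, before addition to the 5-LOX enzyme.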

Sequence of Prostaglandin G/H synthase 1 (Homo sapiens) (P23219 whole entry): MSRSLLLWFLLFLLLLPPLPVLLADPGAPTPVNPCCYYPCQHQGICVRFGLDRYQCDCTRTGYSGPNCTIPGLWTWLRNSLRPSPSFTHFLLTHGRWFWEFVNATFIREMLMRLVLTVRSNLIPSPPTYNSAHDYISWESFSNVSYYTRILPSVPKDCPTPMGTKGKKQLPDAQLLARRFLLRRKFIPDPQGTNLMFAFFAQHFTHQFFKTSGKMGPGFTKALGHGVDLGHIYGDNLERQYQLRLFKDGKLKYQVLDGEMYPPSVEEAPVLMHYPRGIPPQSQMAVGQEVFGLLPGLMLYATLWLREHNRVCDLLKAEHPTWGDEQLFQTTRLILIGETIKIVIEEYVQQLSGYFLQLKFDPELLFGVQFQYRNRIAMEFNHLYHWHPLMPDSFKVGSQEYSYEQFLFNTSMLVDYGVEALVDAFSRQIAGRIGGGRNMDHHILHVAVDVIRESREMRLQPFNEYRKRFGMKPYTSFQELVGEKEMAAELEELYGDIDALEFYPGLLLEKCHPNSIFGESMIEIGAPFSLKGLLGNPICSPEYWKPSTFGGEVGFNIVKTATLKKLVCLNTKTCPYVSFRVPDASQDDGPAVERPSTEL
Sequence of Phospholipase A2 (Homo sapiens) (P04054 23-148 limits assumed): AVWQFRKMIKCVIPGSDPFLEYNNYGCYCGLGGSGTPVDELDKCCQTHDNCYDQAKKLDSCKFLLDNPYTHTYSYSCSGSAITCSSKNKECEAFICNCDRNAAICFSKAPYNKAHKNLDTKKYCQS

Molecule `Cc1ccc(S(=O)(=O)n2cc(C(=O)C(=O)NCC(=O)O)c3ccccc32)cc1` showed an IC50 in data set [1] of 8.6 nM. In the data set with HeLa, the Activity result is reported as “Non-toxic”. Besides, the inhibition result in [2], in [5] and in data set [7] was “inactive” in each case. Further, the inhibition worked out at 63.5% in data set [3]; 57.4% in [4]; 91.2% in data set [6]; 97.5% in data set [10]; 78.4% in [11]. In data set [8], this molecule gave a Ki of 8.4 nM. The Ka in data set [9] turned out to be 2.07 ×10⁶ /M.
As for `COC(=O)CC[C@@H](NC(=O)C(=O)c1cn(S(=O)(=O)c2ccc(C)cc2)c2ccccc12)C(=O)OC`, the IC50 stood at 900 nM in [1] and 130 nM in data set [13]. This molecule also yielded a lipophilicity (logP) in data set [12] of 2.12. Besides, the inhibition entry in [2], in data set [5] and in data set [7] was “inactive” each time. Further, the inhibition was found to be 35.2% in data set [3]; 18.5% in data set [4]; 60.3% in [6]; 65% in data set [10]; 51.8% in data set [11]. Also, in data set [8], the Ki turned out to be 820 nM. In data set [9], this molecule came in with a Ka of 1.06 ×10⁵ /M.
Molecule `Cc1ccc(S(=O)(=O)n2cc(C(=O)C(=O)N[C@H](Cc3c[nH]c4ccccc34)C(=O)O)c3ccccc32)cc1` returned a half-inhibitory concentration (IC50) in data set [1] of 10 nM. Also, the inhibition result in data set [2], in [5] and in data set [7] was “inactive” each time. The inhibition in data set [3] turned out to be 56.5%; in data set [4], 51%; in [6] it was 81.5%; in data set [10], 85%; in [11] it was 67.3%. This molecule yielded a Ki in data set [8] of 9.9 nM. In data set [9], this molecule came in with a Ka of 3.6 ×10⁵ /M.
For the molecule `COC(=O)[C@H]1CCCN1C(=O)C(=O)c1cn(S(=O)(=O)c2ccc(C)cc2)c2ccccc12`, the values for the 50% inhibitory concentration (IC50) in data set [1] and in [13] were 330 nM and 750 nM, respectively. The logP in [12] was 2.19. Also, the inhibition entry in data set [2], in [5] and in data set [7] was “inactive” in each case. Besides, the inhibition in data set [3] is 48.7%; in data set [4] it was 38.5%; in data set [6], 69.3%; in data set [10], 72%; in [11], 54.5%. The Ki in data set [8] stood at 320 nM. In data set [9], the Ka is 1.2 ×10⁵ /M.
As for `COC(=O)CNC(=O)C(=O)c1cn(S(=O)(=O)c2ccc(C)cc2)c2ccccc12`, the IC50 in data set [1] is 9.7 nM; in data set [13] it was 8 nM. In addition, the Activity result with HeLa is reported as “Non-toxic”. The same molecule registered a logP in [12] of 2.21. In addition, the inhibition result in data set [2], in data set [5] and in [7] was “inactive” each time. Moreover, the inhibition in data set [3] is 51.5%; in data set [4], 50%; in [6] it was 85%; in [10] it was 98%; in data set [11], 67.7%. The molecule further yielded a Ki in [8] of 9.5 nM. The molecule further registered a Ka in data set [9] of 2.32 ×10⁶ /M.
With `COC(=O)[C@@H](Cc1c[nH]c2ccccc12)NC(=O)C(=O)c1cn(S(=O)(=O)c2ccc(C)cc2)c2ccccc12`, the 50% inhibitory concentration (IC50) in [1] is 52 nM; in [13], 14 nM. In addition, the lipophilicity (logP) in [12] was 2.34. For the same molecule, the inhibition entry in data set [2], in [5] and in [7] was “inactive” each time. For the same molecule, the inhibition in data set [3] came to 55.3%; in data set [4] it was 45.5%; in data set [6] it was 75.5%; in data set [10] it was 80.4%; in data set [11] it was 62.7%. Moreover, in [8], the Ki was found to be 37 nM. Also, the Ka in data set [9] came out at 6.67 ×10⁵ /M.
Regarding `COC(=O)[C@@H](Cc1cnc[nH]1)NC(=O)C(=O)c1cn(S(=O)(=O)c2ccc(C)cc2)c2ccccc12`, the values for the IC50 in [1] and in data set [13] were 4330 nM and 2980 nM, respectively. In data set [12], this molecule had a logP of 1.98. Besides, the inhibition result in data set [2], in [5] and in [7] was “inactive” each time. The inhibition in data set [3] was 40.5%; in data set [4], 30%; in data set [6], 58.2%; in data set [10] it was 63.8%; in data set [11], 45.3%. This molecule had a Ki in data set [8] of 4160 nM. In addition, in data set [9], the Ka was 1.01 ×10⁴ /M.

As usually defined, the IC50 is the concentration needed to halve the response being measured. The term inhibition denotes the relative decrease from the control value, in per cent. Broadly, the Ki is the dissociation constant of the complex between target and ligand, obtained from inhibition or displacement. Lower therefore signals tighter binding. One may read the logP as the decadic logarithm of the partition coefficient of the neutral form, usually between octanol and water. The low end stands for a more hydrophilic compound, the high end for a more lipophilic compound.
